Source: ChEMBL document CHEMBL1154723, “Identification and characterisation of new inhibitors for the human hematopoietic prostaglandin D2 synthase” (Eur J Med Chem, 2010)

What was measured:
[1] = molecular target: T1, Hematopoietic prostaglandin D synthase (Homo sapiens, UniProt O60760); experiment: Inhibition of human H-PGDS expressed in Escherichia coli BL21 assessed as rate of glutathione-chloro-dinitro benzene conjugation at 50 uM
In short: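 GSH–CDNB conjugation by E. coli BL21 DE3-expressed, GSH-affinity purified human H-PGDS (2.5 ng/ml). Buffer was 0.1 M Tris HCl pH 8.0 with 2 mM MgCl2, 1 mM CDNB, 2 mM GSH and 10% ethanol. Read at A340 nm over 10 min at 25 C. Percent inhibition at 50 uM inhibitor, mean ± SD of triplicates.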

[2] = molecular target: T1, Hematopoietic prostaglandin D synthase; experiment: Inhibition of human H-PGDS expressed in Escherichia coli BL21 assessed as rate of glutathione-chloro-dinitro benzene conjugation
In short: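 Recombinant human H-PGDS from E. coli BL21 DE3 (pET17b, uninduced), GSH-affinity purified. Reaction: 0.1 M Tris HCl pH 8.0, 2 mM MgCl2, 1 mM CDNB, 2 mM GSH, 2.5 ng/ml enzyme, 10% (v/v) ethanol. Conjugate formation followed at A340 nm over 10 min, 25 C. Eight inhibitor concentrations bracketing IC50, background-corrected for solvent. Nonlinear regression, triplicates, mean ± SEM.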

T1 sequence (O60760 whole entry): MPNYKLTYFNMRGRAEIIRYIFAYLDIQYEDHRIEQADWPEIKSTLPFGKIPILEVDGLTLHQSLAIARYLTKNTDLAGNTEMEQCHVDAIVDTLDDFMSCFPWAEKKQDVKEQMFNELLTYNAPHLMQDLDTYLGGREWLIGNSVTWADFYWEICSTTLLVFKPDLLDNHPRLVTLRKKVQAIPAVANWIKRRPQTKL

Row | SMILES | inhibition [1] [%] | IC50 [2] [µM]
1 | COc1ccc(C(=O)c2cccs2)cc1 | 41.8 | 105
2 | C=C(CC)C(=O)c1ccc(OCC(=O)O)c(Cl)c1Cl [ETHACRYNIC ACID] | 25.3 | 122
3 | O=C(O)c1ccc2ccccc2c1Br | 5.1 | –
4 | O=C(O)COc1ccc(C(=O)c2cccs2)c(Cl)c1Cl | 0 | –
5 | O=C1OC(c2ccc(O)c(S(=O)(=O)O)c2)(c2ccc(O)c(S(=O)(=O)O)c2)c2c(Br)c(Br)c(Br)c(Br)c21 [SULFOBROMOPHTHALEIN] | 66.9 | 27
6 | O=C(Nc1ccccc1)Nc1cccc(C(=O)O)c1 | 8.6 | –
7 | COC(=O)Nc1nc2cc([S+]([O-])c3ccccc3)ccc2[nH]1 (stereo not given) | 0 | –
8 | COc1ccc2c(c1)c(CC(=O)O)c(C)n2C(=O)c1ccc(Cl)cc1 | 0 | –
9 | c1ccc(C(OC2CCN(CCCc3nnn[nH]3)CC2)c2ccccc2)cc1 | 100 | 1.8
10 | COC(=O)Nc1nc2ccc([S+]([O-])c3ccccc3)cc2[nH]1 (stereo not given) [OXFENDAZOLE] | – | > 300
11 | CC1(C)Cc2c(-c3ccccc3)c(-c3ccc(Cl)cc3)c(CC(=O)O)n2C1 | 0 | –

Next, values leading:

Row | inhibition [1] [%] | IC50 [2] [µM] | SMILES
12 | 0 | – | O=C(O)CCn1c2c(c3ccccc31)C[C@H](NS(=O)(=O)c1ccc(F)cc1)CC2
13 | 78.2 | 9.2 | O=C(c1ccccc1)c1cccs1
14 | 0 | – | O=C(O)Cc1ccccc1Nc1c(Cl)cccc1Cl
15 | 100 | 0.2 | Nc1c(S(=O)(=O)O)cc(Nc2ccc(Nc3nc(Cl)nc(Nc4ccccc4S(=O)(=O)O)n3)c(S(=O)(=O)O)c2)c2c1C(=O)c1ccccc1C2=O [CIBACRON BLUE]
16 | 0 | – | Cc1cc(CC(=O)O)n(C)c1C(=O)c1ccc(Cl)cc1
17 | 17 | – | O=C(O)CCCCCC[C@H]1C(=O)NC(=O)N1CCC(O)C1CCCCC1 (stereo not given in full)
18 | 0 | – | O=C(O)c1cc(/N=N/c2ccc(S(=O)(=O)Nc3ccccn3)cc2)ccc1O
19 | 42.6 | – | COC(=O)Nc1nc2cc(C(=O)c3cccs3)ccc2[nH]1
